According to ChEMBL document CHEMBL4513216, “Probing the Open Global Health Chemical Diversity Library for Multistage-Active Starting Points for Next-Generation Antimalarials” (ACS Infect Dis, 2020):

Assay: Toxicity liver stage against HepG2, at 10uM
Type: cell-based
Parameters: test concentration 10 uM, cell line HepG2-A16-CD81EGFP
Settings: human, HepG2-A16-CD81EGFP cells; read-out: INHIBITION
Summary of the method: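 Uninfected HepG2-A16-CD81EGFP cells, 3 × 10^3 per well, 1536-well, plated on prespotted compound at 10 μM final, parasite-free screening media added to match infected plates; puromycin 10 μM positive, DMSO 0.5% negative; run in parallel with 48 h PbLuc assay at 37 °C, 5% CO2; viability by CellTiter-Glo luminescence, normalized to controls.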

SMILES | cytotoxicity at 10 µM
F[C@@H]1CN(CC2CC2)C[C@@H]1OCc1nc2ccc(C(F)(F)F)cc2[nH]1 | -6.22%
C[S+](C)[c-]1c(=O)[nH]c(=O)n(CCc2ccc(F)cc2)c1=O | 2.86%
CCOC(=O)c1nc(CC(=O)Nc2ccc3cc[nH]c3c2)no1 | 7.12%
CC(C)n1c(=O)c2ccccc2n(CCN2CCCCC2)c1=O | -16.6%
COCCn1cc(CC(=O)Nc2cc(C)n(C)n2)c2ccccc21 | -1.96%
COc1nn(C)cc1C(=O)NCC(=O)Nc1cccnc1 | -8.75%
CCCc1nnsc1C(=O)NCC1CCN(C(=O)c2ccncc2)CC1 | 16.2%
O=C(CN1C(=O)CCC1=O)N1Cc2cncnc2C1 | -8.33%
COCC(=O)N1CC[C@H]2N(C)CC[C@@]2(C(=O)Nc2ccccc2)CC1 | 3.48%
CCn1cc(C(=O)Nc2cc(C)ccc2C)cn1 | 0.946%
CCOCC(=O)N1CCC(Oc2ccc(Cl)cn2)CC1 | 7.39%
CCCC(=O)N1CCC2(CC1)CC(NC(C)=O)c1ccccc1O2 (stereo not given) | 5.08%
c1ccc2c(N3CCCCC3)cnnc2c1 | -5.34%
CC(C)C(NC(=O)C1CC1)c1cc(O)nc(-c2cccnc2)n1 (stereo not given) | 5.18%
Cc1nn(CCC(=O)NC2CCCOC2)c(C)c1C (stereo not given) | 2.06%
Cc1nccc(C2CN(Cc3ccc(-c4ccccc4C(=O)O)o3)C2)n1 | 4.28%
c1cncc(CN2CCC(c3csc4nccn34)CC2)c1 | 2.9%
CCC(C(=O)NCc1ccn(-c2ccc(F)cc2)n1)N1CCCC1=O (stereo not given) | -5.63%
O=S(=O)(CCCn1cncn1)Cc1cccc(F)c1 | 2.31%
CN(Cc1ccc(F)cc1)C(=O)c1ccoc1CN1CCNC(=O)C1 | -3.57%
CN1CCN(C2CCN(Cc3noc(C4CC4)n3)CC2)C1=O | 8.54%
CNC(=O)CN(C)S(=O)(=O)c1c(Br)cc2[nH]c(=O)oc2c1Cl | 1.36%

SMILES | cytotoxicity at 10 µM
CN(CC(=O)N(C)C(c1ccc(Cl)cc1)c1cccnc1)C1CC1 (stereo not given) | 10.9%
COc1c(C2CCCN2C(=O)c2ccc(C(N)=O)s2)c(C)nn1C (stereo not given) | 0.00973%
O=C(NC1CCN(Cc2ccc(F)cc2)CC1)c1ccc2c(c1)CCC2 | 2.55%
CNC(=O)c1cccc(CN2CCC(N(C)Cc3ncc(C)o3)C2)c1 (stereo not given) | -103%
CC(NC(=O)Nc1cnn(CC(N)=O)c1)c1ccc(Cl)s1 (stereo not given) | 11.5%
Cc1noc(CNc2cc3c(cc2Cl)NC(=O)CO3)n1 | 3.07%
Cc1cc(NC(=O)N2CCCC(O)C2)nn1-c1ccccc1Cl (stereo not given) | 4.99%
COc1ccc(C(=O)N(C2CC2)C2CC(=O)NC2=O)cc1 (stereo not given) | -10.7%
CCCC(NC(=O)c1ccc(OC)cc1C)c1nnn[nH]1 (stereo not given) | 2.06%
CC(C)(C)S(=O)(=O)CCNC(=O)NCCCc1cccc(F)c1 | 17%
O=C(Nc1cccnc1)Nc1cccc(CN2CCC(O)CC2)c1 | -4.06%
CC(=O)NCCC(=O)Nc1cccc(N2CCN(CC3CC3)CC2)c1 | -5.62%
CC1CN(CC(=O)NC(=O)NCc2cccs2)CCN1CC(F)(F)F (stereo not given) | -0.402%
Cc1ccc(S(=O)(=O)NC(=O)CCc2cscn2)cc1Cl | 8.9%
CSc1ccsc1C(=O)NC(C)c1ccc2c(c1)CCC(=O)N2 (stereo not given) | 1.28%
CC(NCC1CCS(=O)(=O)CC1)c1cccc(OC(F)F)c1 (stereo not given) | -5.16%
CN(CCC#N)C(=O)CN1CCC(c2cc3ccccc3[nH]2)CC1 | 4.35%
Cc1ccc(C(O)CNC(=O)CCCc2ccccn2)o1 (stereo not given) | 0.166%
CCC(C)c1cc(C(=O)N(CC(=O)NC)c2cccc(F)c2)on1 (stereo not given) | 6.33%
CCC(C)NS(=O)(=O)c1ccc(C(=O)NC2(C#N)CCC2)cc1 (stereo not given) | -7.79%
Cc1ccccc1CNc1ccccc1OCC(=O)N1CCOCC1 | -2.38%
COCCNC(=O)N1CCCC1COc1ccccc1 (stereo not given) | 2.04%

SMILES | cytotoxicity at 10 µM
CCOCCN(C)C(=O)Nc1cccc2c1CCN(CC)C2 | -49.3%
Cc1nnc(NC(=O)NCCCN2CCC(C(N)=O)CC2)s1 | 5.61%
CC(=O)N(C)C1CCCc2nc(C)sc21 (stereo not given) | -4.97%
CCn1c(CN(C)CC(=O)N(C)C)nc2c(F)cccc21 | -4.36%
Cc1nnc(SCCC(=O)N(C)Cc2ccc(Cl)s2)[nH]1 | 14.4%
CN(Cc1cc(F)ccc1C#N)CC(C)(CO)CO | -10.4%
CC(C)C(NC(=O)c1ccc(Cl)cc1Cl)C(=O)Nc1ccn(C)n1 (stereo not given) | 1.5%
O=C(Nc1ccc(F)cc1)C1CSCN1 (stereo not given) | -2.76%
c1cnn(CCNCc2csc(-c3ccc4c(c3)OCO4)n2)c1 | 4.12%
Cc1nc(CN2C(=O)CCC23CCN(Cc2ccco2)CC3)cs1 | -105%
Cc1nc(N2CCCC2)nc2c1CCN(C(=O)c1ccoc1C)CC2 | -111%
CNC(=O)C1Cn2ccnc2C2(CCN(Cc3c(C)noc3C)CC2)O1 (stereo not given) | -68.6%
Cc1ccc2oc(=O)n(CCC(=O)N3CCCC4(CNC(=O)O4)C3)c2c1 (stereo not given) | -6%
c1ccc(C(CNc2ncccn2)N2CCOCC2)nc1 (stereo not given) | -47.5%
CN(CCO)C[C@@H]1CN(C(=O)c2cccc(OC(F)F)c2)C[C@@H]1CO | -0.185%
Cc1cnn(CCC(=O)N2CCN(C(=O)C3CC3)[C@@H]3CS(=O)(=O)C[C@@H]32)c1 | 0.168%
O=C(CC1CCc2ccccc21)N1CCC(C(=O)O)(n2ccnc2)CC1 (stereo not given) | 10.7%
CCn1c(CN(C)C)nnc1C1CCN(Cc2ccncc2)CC1 | 8.18%
Cc1ccccc1-n1cc(-c2ccnc(N3CCCC(O)C3)n2)cn1 (stereo not given) | 6.48%
CCc1cnc(N)nc1N(C)CCc1cnn(C)c1 | 55.9%
COc1ccc(C[C@@H]2CC[C@H](CN(C)C3CCN(C)CC3)O2)cc1 | -7.25%
CN(C)CC1(O)CCCN(C(=O)c2ccccc2-n2cncn2)C1 (stereo not given) | 2.11%

SMILES | cytotoxicity at 10 µM
COCCC1(C(=O)O)CCCN(Cc2ccccc2OCCO)C1 (stereo not given) | -40.9%
CNC(=O)c1cccnc1N1CCN(Cc2ccccc2)C(CCO)C1 (stereo not given) | -6.03%
C[C@@H]1CN(Cc2ccncc2)C[C@@]1(O)C1CC1 | -5.08%
CCN1CCN(S(=O)(=O)N2CCCCCC2)[C@H]2CS(=O)(=O)C[C@H]21 | 1.58%
COc1ccc(C(=O)N2C[C@@H](C(=O)O)[C@H](c3ccccc3C)C2)c(O)c1 | -4.31%
Cc1csc(CCCNC(=O)[C@H]2CNC[C@@H](C(=O)N3CCCC3)C2)n1 | -15.9%
O=C(CCC1CC1)N1C[C@@H](CN2CCCC2)[C@@H](CO)C1 | -4.43%
CCc1csc(C2CCCN(C(=O)c3ccc(=O)n(CC)n3)C2)n1 (stereo not given) | -1.52%
Cn1ccc(CN2CCC(OCc3ccccc3)CC2)cc1=O | 0.259%
Cc1cc(C)n(CC2CN(CCC(=O)NC3CCCCC3)CCO2)n1 (stereo not given) | -2.95%
CCOc1ncccc1C(=O)N1CCCC1Cn1nc(C)cc1C (stereo not given) | -4.45%
COc1cccc(-n2nnc(C(=O)N3CCCCCC3)c2C)c1 | -9.71%
Cc1ccsc1C(=O)N(C)Cc1ccncc1 | -4.54%
CS(=O)(=O)Cc1ccc(CNC(=O)N2CCC(C(N)=O)C2)cc1 (stereo not given) | -6.43%
OC(COCc1cccs1)CN1CCc2c(ncn2C2CC2)C1 (stereo not given) | -4.29%
Cc1cnn(CC2CCCN2CCCS(=O)(=O)N(C)C)c1 (stereo not given) | -7.45%
Cc1cc(OCC(=O)N2CCCC2c2noc(C)n2)no1 (stereo not given) | -11.1%
CCn1cnnc1CNC(=O)c1cc(Cl)ccc1I | -5.98%
COc1ccc(NC(=O)NCC(O)c2ccccc2F)c(OC)c1 (stereo not given) | 3.22%
CCNC(c1ccc(Br)cc1)c1cccnc1 (stereo not given) | -0.1%
N#Cc1cccc(S(=O)(=O)NC(=O)COC2CCCC2)c1 | -4.79%
CSc1nccn1-c1cccc(C(=O)NCCCN2CCOCC2)c1 | -4.74%

SMILES | cytotoxicity at 10 µM
CN1CCCN(C(=O)NCc2csc(Br)c2)CC1 | -5.85%
CCOCC(O)CN1CCN(C(=O)Cc2ccc(C)nc2)CC1 (stereo not given) | -4.97%
CN(Cc1cnn(C)c1)C(=O)NC1CCN(c2ncccn2)CC1 | -5.82%
COc1ncccc1NC(=O)C1CCS(=O)(=O)C1 (stereo not given) | -4.48%
CN(CCNC(=O)c1scnc1Cl)c1ccccc1 | 6.88%
CC(C)c1nnc2n1CCN(C(=O)c1ccc(OCC(N)=O)cc1)C2 | -4.84%
c1cc(CNc2cnc(C3CCCN3)cn2)ccn1 (stereo not given) | -6.77%
O=C(Cc1ccccc1)N1CC[C@H]2[C@@H]1CCC(=O)N2Cc1ccncc1 | 3.07%
CN(C)CCN1C[C@@H]2CN(C(=O)c3ccsc3)C[C@@H]2C1=O | -7.79%
Cc1ccc(N2CCC3(CCC(=O)N3Cc3ccncc3)CC2)nn1 | -110%
Cc1cccc(COC[C@H]2CC[C@H]3[C@H](CCN3C(=O)CC3CC3)O2)n1 | -4.66%
Cn1cc(C(=O)N[C@@H]2CN(Cc3cccnc3)[C@@H]3CCCO[C@@H]32)cn1 | 1.18%
Cn1ccnc1CN1CCC2(CC1)CC(Oc1cccnc1)C2 | -20.7%
O=C(N1CCCC1)N1CCC[C@]2(C[C@@H](Oc3ncccc3F)CO2)C1 | -0.269%
CN(C)C(=O)CN1CCc2ncnc(N(C)C)c2CC1 | -93.2%
COCCN1CC[C@@H]2O[C@H](COCc3csc(C)n3)CC[C@@H]21 | -76.7%
CN(C)[C@@H]1CCN(C(=O)Cc2ccc(F)cc2)[C@H]1Cc1cnn(C)c1 | 4.58%
O=C(Cc1ccccn1)NCC1OCCc2cn(CC3CC3)nc21 (stereo not given) | 7.51%
CC1(C)CC(n2cc3nc(N)[nH]cc-3c2=O)CC(C)(C)N1 | -12.8%
CC(C)=CCN1C[C@@H]2CC[C@H]1CN(C(=O)c1c[nH]c(=O)c(Cl)c1)C2 | -14.5%
O=c1occ(CN2CCOCC2)c(O)c1CN1CCOCC1 | -12.1%
CC(C)n1c(=O)[nH]c2cn(-c3ccc(F)cc3)c(=O)n21 | -7.74%
